The assay deals with Aspergillus fumigatus. The assay can be described thus: Antifungal activity against Aspergillus fumigatus Af293 infected in immunocompromized ICR mouse assessed as survival rate at 4.5 mg/kg, at pH 5.5 it administered on day 1, 4, 7 and 11 monitored for 28 days relative to control. Format: functional. The note with it: route endotracheal. The gist of the method: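 Six-week-old female ICR mice immunocompromised with cortisone acetate (150 mg/kg in PBS/0.1% Tween 80, s.c.) 4 days before treatment, on day of first treatment, and 2 and 4 days after. A. fumigatus lung infection on day 1. Lipopeptide given i.t. at 4.5 mg/kg (50 μL, pH 5.5) on days 1, 4, 7 and 11. Controls: saline, amphotericin B 1 mg/kg i.p. Survival followed 28 days; n = 9–10.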

Take `CCCCCCCCCCCCCC(=O)N[C@@H](Cc1c[nH]cn1)C(=O)N[C@@H](Cc1c[nH]cn1)C(=O)N1CCCN(C(=O)[C@H](Cc2c[nH]cn2)NC(=O)[C@H](Cc2c[nH]cn2)NC(=O)CCCCCCCCCCCCC)Cc2cc(cc(C(N)=O)c2)CN(C(=O)[C@H](Cc2c[nH]cn2)NC(=O)[C@H](Cc2c[nH]cn2)NC(=O)CCCCCCCCCCCCC)CCC1`: the survival at 4.5 mg/kg worked out at 55%.

The values above are taken from ChEMBL document CHEMBL2016446, “Trivalent ultrashort lipopeptides are potent pH dependent antifungal agents” (J Med Chem, 2012).
